# Molecular target: T1, AKR1C3 (Homo sapiens, UniProt P42330)
# T1 sequence (P42330 1-323): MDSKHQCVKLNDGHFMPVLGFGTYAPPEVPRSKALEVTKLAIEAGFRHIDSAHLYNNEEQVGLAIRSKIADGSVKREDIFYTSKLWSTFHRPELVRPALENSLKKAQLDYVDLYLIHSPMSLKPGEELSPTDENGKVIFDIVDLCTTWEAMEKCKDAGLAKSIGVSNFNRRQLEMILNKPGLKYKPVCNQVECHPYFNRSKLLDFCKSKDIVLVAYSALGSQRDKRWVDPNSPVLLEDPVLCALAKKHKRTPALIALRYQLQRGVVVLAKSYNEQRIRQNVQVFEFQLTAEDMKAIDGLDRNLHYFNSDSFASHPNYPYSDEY
# Test: primary inhibition assay
# Type: biochemical
# Settings: 10 µM compound, 1-acenaphthenol, NAD+, pH 9.0
# How it was run: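 Recombinant enzyme oxidises 1-acenaphthenol with 2.3 mM NAD+. Medium is 100 mM phosphate pH 9.0, 0.005% Triton X-114, 5% DMSO. […] Test compound is at 10 µM. NADH increase is read at 340 nm, and initial velocities are compared with compound-free controls. Values are the mean of two independent experiments.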
row,Structure (SMILES),AKR1C3 inhibition (%)
1,O=C(Nc1ccc(Br)cc1C(=O)O)c1ccc(F)c([N+](=O)[O-])c1 [Compound 8],no AKR1C3 isoform inhibition was observed
2,CCCCOc1cccc(C(=O)Nc2ccc(Br)cc2C(=O)O)c1 [Compound 15],almost completely lost
3,CCOc1cccc(C(=O)Nc2ccc(Br)cc2C(=O)O)c1 [Compound 14],almost completely lost

# From PMC4038446 (Bioorganic & medicinal chemistry letters, 2012)
